Test results as given in ChEMBL document CHEMBL4422643, “Physalactone and 4β-Hydroxywithanolide E Isolated from Physalis peruviana Inhibit LPS-Induced Expression of COX-2 and iNOS Accompanied by Abatement of Akt and STAT1” (J Nat Prod, 2019).
Activity calls are given as the source filed them. The rule behind the calls is not given here.

Key:
[1] = target: T1, I-kappa-B kinase (Mus musculus) (UniProt Q60680+O88351+O88522); assay: Effect on IKK-mediated IkappaBalpha degradation in LPS-stimulated mouse RAW264.7 cells at 5 uM preincubated for 30 mins followed by LPS-stimulation and measured after 10 mins by Western blot analysis; assay type: cell-based
How it was run: (§1)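 RAW 264.7 cells were pretreated 30 min with compound (5 or 40 μM), then given LPS 1 μg/mL for several time points. Western blots of whole-cell lysates probed IκBα, total and Ser473-phospho Akt, and total and Tyr701-phospho STAT1, with GAPDH as loading reference. Detection used HRP chemiluminescence.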

RAW264.7 [2] = assay: Antiinflammatory activity against mouse RAW264.7 cells assessed as inhibition of LPS-induced nitric oxide production preincubated for 30 mins followed by LPS challenge and measured after 18 hrs by Griess assay; assay type: functional, cell-based
How it was run: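 Macrophages (RAW 264.7, 5 × 10^5/well, 24 h settle) were pretreated 30 min in phenol-red-free medium at 0.128–5.0 or 1.0–40 μM, then given LPS 1 μg/mL for 18 h. Culture-supernatant nitrite was read by Griess reaction, and an IC50 was estimated from the concentration–response. n = 3.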

RAW264.7 [3] = assay: Antiinflammatory activity against mouse RAW264.7 cells assessed as inhibition of LPS induced iNOS mRNA expression preincubated for 30 mins followed by LPS challenge and measured after 3 to 12 hrs by SYBR green dye based qRT-PCR analysis; assay type: functional, cell-based
How it was run: (§2)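 RAW 264.7 cells were pretreated 30 min, then given LPS 1 μg/mL for 3, 6, 9 or 12 h. Total RNA went to qRT-PCR with SYBR Green for Nos2/Ptgs2. Values were normalized to β-actin by 2^−ΔΔCT and expressed as fold change versus unstimulated cells. n = 3; means ± SD; significance versus LPS-only at p < 0.05.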

RAW264.7 [4] = assay: Effect on total AKT expression in LPS-stimulated mouse RAW264.7 cells at 5 uM preincubated for 30 mins followed by LPS-stimulation and measured up to 240 mins by Western blot analysis; assay type: ADME, cell-based; conditions: raw264.7, 4 h; how it was run: as §1
[5] = Effect on SAPK/JNK1/2 phosphorylation at T183/Y185 residues in mouse RAW264.7 cells at 5 uM measured after 30 mins by Western blot analysis; assay type: ADME, cell-based; conditions: raw264.7, 0.5 h
RAW264.7 [6] = assay: Effect on total STAT1 expression in LPS-stimulated mouse RAW264.7 cells at 5 uM preincubated for 30 mins followed by LPS-stimulation and measured up to 240 mins by Western blot analysis; assay type: ADME, cell-based; conditions: raw264.7, 4 h; how it was run: as §1
RAW264.7 [7] = assay: Antiinflammatory activity against mouse RAW264.7 cells assessed as inhibition of LPS induced iNOS expression preincubated for 30 mins followed by LPS challenge and measured after 16 hrs by Western blot analysis; assay type: functional, cell-based
RAW264.7 [8] = assay: Antiinflammatory activity against mouse RAW264.7 cells assessed as inhibition of LPS induced COX2 expression preincubated for 30 mins followed by LPS challenge and measured after 16 hrs by Western blot analysis; assay type: functional, cell-based
RAW264.7 [9] = assay: Antiinflammatory activity against mouse RAW264.7 cells assessed as inhibition of LPS induced iNOS expression at 50 uM preincubated for 30 mins followed by LPS challenge and measured after 16 hrs by Western blot analysis; assay type: functional, cell-based
How it was run: (§3)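 RAW 264.7 cells in DMEM with 10% heat-inactivated FBS and penicillin/streptomycin at 37 °C, 5% CO2. Cells were pretreated 30 min at 50 μM, then given LPS 1 μg/mL for 16 h. iNOS and COX-2 protein were detected by Western blot (8–12% SDS-PAGE, PVDF, HRP secondary, chemiluminescence imaging), with equal total protein loaded by Bradford assay. n = 3.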

RAW264.7 [10] = assay: Antiinflammatory activity against mouse RAW264.7 cells assessed as inhibition of LPS-induced nitric oxide production by measuring nitrite levels at 50 uM preincubated for 30 mins followed by LPS challenge and measured after 16 hrs by Griess assay (reference value: 32.4 +/- 0.9 uM); assay type: functional
RAW264.7 [11] = assay: Antiinflammatory activity against mouse RAW264.7 cells assessed as inhibition of LPS induced COX2 expression at 50 uM preincubated for 30 mins followed by LPS challenge and measured after 16 hrs by Western blot analysis; assay type: functional, cell-based; how it was run: as §3
[12] = target: T2, Signal transducer and activator of transcription 1 (Mus musculus) (UniProt P42225); assay: Inhibition of LPS-induced STAT1 phosphorylation at Y701 residue in mouse RAW264.7 cells at 5 uM preincubated for 30 mins followed by LPS-stimulation and measured up to 240 mins by Western blot analysis; assay type: cell-based; how it was run: as §1
T2 sequence (whole entry): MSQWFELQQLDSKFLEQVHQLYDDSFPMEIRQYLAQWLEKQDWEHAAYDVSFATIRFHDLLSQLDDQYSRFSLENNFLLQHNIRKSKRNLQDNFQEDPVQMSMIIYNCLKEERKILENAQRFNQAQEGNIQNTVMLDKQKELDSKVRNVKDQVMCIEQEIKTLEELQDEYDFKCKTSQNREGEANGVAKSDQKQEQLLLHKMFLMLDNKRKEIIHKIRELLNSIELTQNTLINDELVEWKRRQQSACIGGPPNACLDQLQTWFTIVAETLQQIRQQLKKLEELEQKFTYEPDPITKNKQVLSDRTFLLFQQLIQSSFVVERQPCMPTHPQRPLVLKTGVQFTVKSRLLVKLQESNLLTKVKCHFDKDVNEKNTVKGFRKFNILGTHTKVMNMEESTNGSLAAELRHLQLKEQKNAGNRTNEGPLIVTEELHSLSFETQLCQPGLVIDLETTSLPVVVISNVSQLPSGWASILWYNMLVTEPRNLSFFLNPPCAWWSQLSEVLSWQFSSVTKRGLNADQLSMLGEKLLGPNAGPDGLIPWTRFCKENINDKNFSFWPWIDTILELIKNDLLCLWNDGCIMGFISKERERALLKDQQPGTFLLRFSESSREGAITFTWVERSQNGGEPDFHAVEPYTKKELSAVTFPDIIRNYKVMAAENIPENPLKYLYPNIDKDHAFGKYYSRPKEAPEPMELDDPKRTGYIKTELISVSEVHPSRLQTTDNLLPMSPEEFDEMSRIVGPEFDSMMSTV

[13] = target: T1, I-kappa-B kinase (Mus musculus); assay: Effect on IKK-mediated IkappaBalpha degradation in LPS-stimulated mouse RAW264.7 cells assessed as IkappaBalpha recovery at 5 uM preincubated for 30 mins followed by LPS-stimulation and measured after 20 to 240 mins by Western blot analysis; assay type: cell-based; how it was run: as §1
RAW264.7 [14] = assay: Antiinflammatory activity against mouse RAW264.7 cells assessed as inhibition of LPS induced COX2 mRNA expression preincubated for 30 mins followed by LPS challenge and measured after 3 to 12 hrs by SYBR green dye based qRT-PCR analysis; assay type: functional, cell-based; how it was run: as §2
[15] = target: RAC-alpha serine/threonine-protein kinase (Mus musculus) (UniProt P31750); assay: Inhibition of LPS-induced AKT phosphorylation at S473 residue in mouse RAW264.7 cells at 5 uM preincubated for 30 mins followed by LPS-stimulation and measured up to 240 mins by Western blot analysis; assay type: cell-based; how it was run: as §1
[16] = target: RAC-alpha serine/threonine-protein kinase (Mus musculus) (UniProt P31750); assay: Inhibition of LPS-induced AKT phosphorylation at S473 residue in mouse RAW264.7 cells at 40 uM preincubated for 30 mins followed by LPS-stimulation and measured up to 240 mins by Western blot analysis; assay type: cell-based; how it was run: as §1
[17] = target: T1, I-kappa-B kinase (Mus musculus); assay: Effect on IKK-mediated IkappaBalpha degradation in LPS-stimulated mouse RAW264.7 cells at 40 uM preincubated for 30 mins followed by LPS-stimulation and measured after 10 mins by Western blot analysis; assay type: cell-based; how it was run: as §1
RAW264.7 [18] = assay: Effect on total AKT expression in LPS-stimulated mouse RAW264.7 cells at 40 uM preincubated for 30 mins followed by LPS-stimulation and measured up to 240 mins by Western blot analysis; assay type: ADME, cell-based; conditions: raw264.7, 4 h; how it was run: as §1
[19] = target: T2, Signal transducer and activator of transcription 1 (Mus musculus); assay: Inhibition of LPS-induced STAT1 phosphorylation at Y701 residue in mouse RAW264.7 cells at 40 uM preincubated for 30 mins followed by LPS-stimulation and measured up to 240 mins by Western blot analysis; assay type: cell-based; how it was run: as §1
[20] = Effect on SAPK/JNK1/2 phosphorylation at T183/Y185 residues in mouse RAW264.7 cells at 40 uM measured after 30 mins by Western blot analysis; assay type: ADME, cell-based; conditions: raw264.7, 0.5 h
[21] = target: T1, I-kappa-B kinase (Mus musculus); assay: Effect on IKK-mediated IkappaBalpha degradation in LPS-stimulated mouse RAW264.7 cells assessed as IkappaBalpha recovery at 40 uM preincubated for 30 mins followed by LPS-stimulation and measured after 20 to 240 mins by Western blot analysis; assay type: cell-based; how it was run: as §1
RAW264.7 [22] = assay: Effect on total STAT1 expression in LPS-stimulated mouse RAW264.7 cells at 40 uM preincubated for 30 mins followed by LPS-stimulation and measured up to 240 mins by Western blot analysis; assay type: ADME, cell-based; conditions: raw264.7, 4 h; how it was run: as §1

Sequence of RAC-alpha serine/threonine-protein kinase (Mus musculus) (P31750 whole entry): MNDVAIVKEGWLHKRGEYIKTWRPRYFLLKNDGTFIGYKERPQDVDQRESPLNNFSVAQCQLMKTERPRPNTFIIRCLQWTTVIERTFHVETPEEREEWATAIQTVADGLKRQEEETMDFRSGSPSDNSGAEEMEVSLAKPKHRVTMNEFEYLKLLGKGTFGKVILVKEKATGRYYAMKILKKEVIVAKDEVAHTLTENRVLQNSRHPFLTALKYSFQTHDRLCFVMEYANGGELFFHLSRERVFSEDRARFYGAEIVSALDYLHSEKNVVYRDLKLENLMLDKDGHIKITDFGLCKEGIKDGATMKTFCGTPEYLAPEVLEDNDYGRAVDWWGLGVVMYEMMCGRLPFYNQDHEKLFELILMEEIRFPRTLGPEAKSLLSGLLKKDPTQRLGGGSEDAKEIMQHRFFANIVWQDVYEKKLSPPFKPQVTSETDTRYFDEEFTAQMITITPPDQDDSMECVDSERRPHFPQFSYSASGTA

Structure (SMILES) | IC50 (RAW264.7 [2]) [µM] | inhibition (RAW264.7 [3]) | inhibition (RAW264.7 [7]) | inhibition (RAW264.7 [8]) | inhibition (RAW264.7 [9]) | Activity (RAW264.7 [10]) [µM] | inhibition (RAW264.7 [11]) | inhibition (RAW264.7 [14]) | further results
CC1=C(C)C(=O)O[C@@H]([C@](C)(O)[C@]2(O)CC[C@@]3(O)[C@@H]4C[C@H]5O[C@]56[C@@H](O)C=CC(=O)[C@]6(C)[C@H]4CC[C@]23C)C1 | 1.8 | Dose-dependent effect | Dose-dependent effect | Dose-dependent effect | Active | 0.9 | Active | Dose-dependent effect | Activity [1]: inactive; Activity (RAW264.7 [4]): Non-Toxic; Activity [5]: Not Active; Activity (RAW264.7 [6]): Non-Toxic; inhibition [12]: Active; Activity [13]: inactive; inhibition [15]: Active
CO[C@H]1CC(=O)[C@]2(C)[C@H]3CC[C@]4(C)[C@](O)([C@@](C)(O)[C@H]5CC(C)=C(C)C(=O)O5)CC[C@@]4(O)[C@@H]3C[C@H]3O[C@]32[C@H]1O | 13.8 | Dose-dependent effect | Dose-dependent effect | Dose-dependent effect | Active | 1.1 | Active | Dose-dependent effect | inhibition [16]: Active; Activity [17]: inactive; Activity (RAW264.7 [18]): Non-Toxic; inhibition [19]: Active; Activity [20]: Not Active; Activity [21]: inactive; Activity (RAW264.7 [22]): Non-Toxic
